Measurements as given in ChEMBL document CHEMBL4364248, “Discovery of 1,2,4-oxadiazole-Containing hydroxamic acid derivatives as histone deacetylase inhibitors potential application in cancer therapy” (Eur J Med Chem, 2019).
Calls of active or inactive are those of the source. The rule behind the calls is not given here.

Key:
[1] = target: Histone deacetylase 3/Nuclear receptor corepressor 2 (HDAC3/NCoR2) (Homo sapiens, UniProt O15379); assay: Inhibition of human recombinant full length C-terminal His-tagged HDAC3 (1 to 428 residues)/N-terminal GST-tagged NCOR2 (395 to 489 residues) expressed in Sf9 cells using Ac-peptide-AMC as substrate after 1 hr by fluorescence assay
[2] = target: Histone deacetylase 8 (Homo sapiens, UniProt Q9BY41); assay: Inhibition of recombinant full length C-terminal His-tagged human HDAC8 expressed in baculovirus infected in Sf9 cells using Ac-peptide-AMC as substrate after 1 hr by fluorescence assay
[3] = target: Histone deacetylase 9 (Homo sapiens, UniProt Q9UKV0); assay: Inhibition of recombinant C-terminal His-tagged human HDAC9 (604 to 1066 residues) expressed in baculovirus infected Sf9 cells using Ac-peptide-AMC as substrate after 1 hr by fluorescence assay
[4] = target: Histone deacetylase 11 (Homo sapiens, UniProt Q96DB2); assay: Inhibition of recombinant full length human HDAC11 expressed in baculovirus infected Sf9 cells using Ac-peptide-AMC as substrate after 1 hr by fluorescence assay
[5] = test system: MM1.S; assay: Antiproliferative activity against human MM1S cells after 72 hrs by MTT assay; type: functional, cell-based
[6] = test system: Raji; assay: Antiproliferative activity against human Raji cells after 72 hrs by MTT assay; type: functional, cell-based
[7] = test system: JeKo-1; assay: Antiproliferative activity against human JeKo1 cells after 72 hrs by MTT assay; type: functional, cell-based; details: JeKo-1, 72 h
[8] = target: Histone deacetylase 1/2/3 (Homo sapiens) (UniProt Q13547+O15379+Q92769); assay: Inhibition of HDAC1/2/3 in human MM1S cells assessed as upregulation of H3 acetylation at 40 nM after 6 hrs by Western blot analysis; type: cell-based
[9] = test system: JeKo-1; assay: Cell cycle arrest in human JeKo1 cells assessed as accumulation at S phase at 10 nM after 24 hrs by propidium iodide staining based flow cytometric analysis (reference value: 26.13 %); type: functional
[10] = test system: JeKo-1; assay: Cell cycle arrest in human JeKo1 cells assessed as accumulation at G2/M phase at 10 nM after 24 hrs by propidium iodide staining based flow cytometric analysis (reference value: 10.71 %); type: functional
[11] = test system: JeKo-1; assay: Cell cycle arrest in human JeKo1 cells assessed as accumulation at G1 phase at 1000 nM after 24 hrs by propidium iodide staining based flow cytometric analysis (reference value: 63.16 %); type: functional
[12] = test system: JeKo-1; assay: Cell cycle arrest in human JeKo1 cells assessed as accumulation at G2/M phase at 1000 nM after 24 hrs by propidium iodide staining based flow cytometric analysis (reference value: 10.71 %); type: functional
[13] = test system: JeKo-1; assay: Induction of apoptosis in human JeKo1 cells assessed as early apoptotic cells at 10 nM after 48 hrs by annexin V-FITC/propidium iodide staining-based flow cytometric method (reference value: 3.34 %); type: functional
How it was run: (§1)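 Jeko-1 cells were grown in RPMI-1640 with 10% FBS at 37 °C under 5% CO2. They were exposed to 0, 10, 100 or 1000 nM for 48 h, then apoptosis induction was analysed.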

[14] = test system: JeKo-1; assay: Induction of apoptosis in human JeKo1 cells assessed as necrotic cells at 10 nM after 48 hrs by annexin V-FITC/propidium iodide staining-based flow cytometric method (reference value: 2.03 %); type: functional; how it was run: as §1
[15] = test system: JeKo-1; assay: Induction of apoptosis in human JeKo1 cells assessed as early apoptotic cells at 100 nM after 48 hrs by annexin V-FITC/propidium iodide staining-based flow cytometric method (reference value: 3.34 %); type: functional; how it was run: as §1
[16] = test system: JeKo-1; assay: Induction of apoptosis in human JeKo1 cells assessed as early apoptotic cells at 1000 nM after 48 hrs by annexin V-FITC/propidium iodide staining-based flow cytometric method (reference value: 3.34 %); type: functional; how it was run: as §1
[17] = test system: JeKo-1; assay: Induction of apoptosis in human JeKo1 cells assessed as late apoptotic cells at 1000 nM after 48 hrs by annexin V-FITC/propidium iodide staining-based flow cytometric method (reference value: 3.07 %); type: functional; how it was run: as §1
[18] = Volume of distribution at steady state in Sprague-Dawley rat at 5 mg/kg, iv measured upto 24 hrs by LC-MS/MS analysis; type: ADME, organism-based; details: in vivo, read-out: Vdss
How it was run: (§2)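 SD rats (200-250 g), six per time point, given 5 mg/kg as a tail-vein bolus or orally. Blood was taken by cardiac puncture before dosing and at 5, 15, 30, 45 min and 1, 2, 4, 6, 8, 10, 12 and 24 h. Plasma was spun at 4000 g for 15 min at 4 °C and stored at -80 °C. Analysis was LC-MS/MS with multiple-reaction monitoring, followed by noncompartmental analysis.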

[19] = AUC ( 0 to t) in Sprague-Dawley rat at 5 mg/kg, iv measured upto 24 hrs by LC-MS/MS analysis; type: ADME, organism-based; design: dose 5 mg/kg, time < 24 hr, route intravenous; details: in vivo; how it was run: as §2
[20] = Cmax in Sprague-Dawley rat at 5 mg/kg, iv measured upto 24 hrs by LC-MS/MS analysis; type: ADME, organism-based; design: dose 5 mg/kg, route intravenous; details: in vivo; how it was run: as §2
[21] = Half life in Sprague-Dawley rat at 5 mg/kg, iv measured upto 24 hrs by LC-MS/MS analysis; type: ADME, organism-based; details: in vivo; how it was run: as §2
[22] = Clearance in Sprague-Dawley rat at 5 mg/kg, po measured upto 24 hrs by LC-MS/MS analysis; type: ADME, organism-based; details: in vivo; how it was run: as §2
[23] = AUC ( 0 to t) in Sprague-Dawley rat at 5 mg/kg, po measured upto 24 hrs by LC-MS/MS analysis; type: ADME, organism-based; design: dose 5 mg/kg, time < 24 hr, route oral; details: in vivo; how it was run: as §2
[24] = test system: Daudi; assay: Antitumour activity against human Daudi cells xenografted in NOD/SCID mouse assessed as increase in acetylated H4 expression at 20 mg/kg, po treated on day 1,3 and 5 per week by immunohistochemical analysis; type: functional, organism-based
How it was run: (§3)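 Daudi s.c. xenografts in female NOD/SCID mice (5–6 weeks) were randomized six per group at 100–200 mm3. Dosing was 10 mg/kg i.v. or 20 mg/kg p.o. in 8% HP-β-CD on days 1, 3 and 5 weekly. Tumors were collected at study end for immunohistochemistry, with comparison to the control group.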

[25] = test system: Daudi; assay: Antitumour activity against human Daudi cells xenografted in NOD/SCID mouse assessed as DNA damage at 10 mg/kg, iv treated on day 1,3 and 5 per week; type: functional, organism-based; how it was run: as §3
[26] = Toxicity in NOD/SCID mouse xenografted with human Daudi cells assessed as abnormal behavior at 20 mg/kg, po treated on day 1,3 and 5 per week and measured for every 2 days; type: organism-based; details: in vivo, 48 h
How it was run: (§4)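 Female NOD/SCID mice (5–6 weeks) bearing s.c. Daudi xenografts, six per group. Dosing was 10 mg/kg i.v. or 20 mg/kg p.o. in 8% HP-β-CD on days 1, 3 and 5 weekly. Behaviour was observed, and organ tissues were collected at sacrifice for H&E staining.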

[27] = Toxicity in NOD/SCID mouse xenografted with human Daudi cells at 20 mg/kg, po treated on day 1,3 and 5 per week and measured for every 2 days; type: organism-based; details: in vivo, 48 h; how it was run: as §4
[28] = Toxicity in NOD/SCID mouse xenografted with human Daudi cells assessed as abnormal behavior at 10 mg/kg, iv treated on day 1,3 and 5 per week and measured for every 2 days; type: organism-based; details: in vivo, 48 h; how it was run: as §4

Chain of Histone deacetylase 9 (Q9UKV0 whole entry, the tested form may be a part): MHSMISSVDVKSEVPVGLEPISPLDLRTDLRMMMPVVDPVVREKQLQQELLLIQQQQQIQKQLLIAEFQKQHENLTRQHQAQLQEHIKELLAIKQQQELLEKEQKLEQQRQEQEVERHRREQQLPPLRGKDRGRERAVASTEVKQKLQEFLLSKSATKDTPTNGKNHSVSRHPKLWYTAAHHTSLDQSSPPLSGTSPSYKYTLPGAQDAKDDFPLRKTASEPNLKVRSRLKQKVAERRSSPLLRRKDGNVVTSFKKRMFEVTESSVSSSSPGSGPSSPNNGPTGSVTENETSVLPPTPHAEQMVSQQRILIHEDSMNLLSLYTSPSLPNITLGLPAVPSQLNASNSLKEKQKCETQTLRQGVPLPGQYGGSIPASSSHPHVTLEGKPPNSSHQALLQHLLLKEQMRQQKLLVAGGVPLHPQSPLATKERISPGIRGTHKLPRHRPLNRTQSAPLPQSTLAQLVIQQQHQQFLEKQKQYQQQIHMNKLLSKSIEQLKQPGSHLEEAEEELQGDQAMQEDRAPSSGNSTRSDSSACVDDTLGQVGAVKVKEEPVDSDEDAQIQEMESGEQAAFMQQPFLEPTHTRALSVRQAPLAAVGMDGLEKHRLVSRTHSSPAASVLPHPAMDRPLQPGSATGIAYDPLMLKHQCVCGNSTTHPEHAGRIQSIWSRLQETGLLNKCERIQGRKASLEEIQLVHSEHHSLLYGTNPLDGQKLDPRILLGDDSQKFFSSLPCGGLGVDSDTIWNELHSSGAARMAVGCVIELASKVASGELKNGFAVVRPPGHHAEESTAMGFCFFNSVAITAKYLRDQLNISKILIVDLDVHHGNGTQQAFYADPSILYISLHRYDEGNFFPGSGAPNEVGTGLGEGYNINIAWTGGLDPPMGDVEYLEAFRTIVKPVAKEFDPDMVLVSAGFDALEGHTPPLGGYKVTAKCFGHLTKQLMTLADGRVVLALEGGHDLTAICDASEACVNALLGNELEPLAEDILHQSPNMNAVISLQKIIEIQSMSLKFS
Chain of Histone deacetylase 11 (Q96DB2 whole entry): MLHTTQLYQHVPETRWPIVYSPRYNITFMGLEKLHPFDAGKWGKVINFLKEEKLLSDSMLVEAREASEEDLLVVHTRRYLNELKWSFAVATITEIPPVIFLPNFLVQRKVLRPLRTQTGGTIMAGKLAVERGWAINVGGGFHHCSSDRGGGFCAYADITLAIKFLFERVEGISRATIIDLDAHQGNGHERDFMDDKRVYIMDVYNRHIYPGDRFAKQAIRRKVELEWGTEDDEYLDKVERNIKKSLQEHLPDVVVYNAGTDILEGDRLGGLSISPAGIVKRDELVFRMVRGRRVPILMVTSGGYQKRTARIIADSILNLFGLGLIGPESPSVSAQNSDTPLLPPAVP
Chain of Histone deacetylase 8 (Q9BY41 whole entry, the tested form may be a part): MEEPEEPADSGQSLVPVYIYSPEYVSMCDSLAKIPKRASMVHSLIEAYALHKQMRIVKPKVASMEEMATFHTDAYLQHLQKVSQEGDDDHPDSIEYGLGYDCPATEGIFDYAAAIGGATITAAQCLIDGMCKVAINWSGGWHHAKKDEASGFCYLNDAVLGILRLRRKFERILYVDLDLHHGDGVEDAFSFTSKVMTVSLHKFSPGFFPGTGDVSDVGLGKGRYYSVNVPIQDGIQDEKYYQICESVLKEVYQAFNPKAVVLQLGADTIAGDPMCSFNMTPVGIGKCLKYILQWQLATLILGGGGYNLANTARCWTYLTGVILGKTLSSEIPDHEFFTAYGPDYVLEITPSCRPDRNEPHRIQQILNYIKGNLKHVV
Chain of Histone deacetylase 3/Nuclear receptor corepressor 2 (HDAC3/NCoR2) (O15379 whole entry, the tested form may be a part): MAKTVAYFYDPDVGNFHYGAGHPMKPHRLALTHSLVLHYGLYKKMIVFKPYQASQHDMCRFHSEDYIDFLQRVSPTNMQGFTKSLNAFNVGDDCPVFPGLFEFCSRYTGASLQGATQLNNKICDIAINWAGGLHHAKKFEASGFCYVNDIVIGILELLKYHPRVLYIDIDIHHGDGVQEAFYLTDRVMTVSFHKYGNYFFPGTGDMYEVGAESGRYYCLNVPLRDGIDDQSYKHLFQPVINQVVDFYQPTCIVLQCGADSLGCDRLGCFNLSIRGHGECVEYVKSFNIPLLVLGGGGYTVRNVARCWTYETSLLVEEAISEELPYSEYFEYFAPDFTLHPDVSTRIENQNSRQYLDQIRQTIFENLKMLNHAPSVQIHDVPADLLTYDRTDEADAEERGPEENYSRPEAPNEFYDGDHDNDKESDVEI
Chain of Histone deacetylase 3/Nuclear receptor corepressor 2 (HDAC3/NCoR2) (Q9Y618 whole entry, further chain, the tested form may be a part): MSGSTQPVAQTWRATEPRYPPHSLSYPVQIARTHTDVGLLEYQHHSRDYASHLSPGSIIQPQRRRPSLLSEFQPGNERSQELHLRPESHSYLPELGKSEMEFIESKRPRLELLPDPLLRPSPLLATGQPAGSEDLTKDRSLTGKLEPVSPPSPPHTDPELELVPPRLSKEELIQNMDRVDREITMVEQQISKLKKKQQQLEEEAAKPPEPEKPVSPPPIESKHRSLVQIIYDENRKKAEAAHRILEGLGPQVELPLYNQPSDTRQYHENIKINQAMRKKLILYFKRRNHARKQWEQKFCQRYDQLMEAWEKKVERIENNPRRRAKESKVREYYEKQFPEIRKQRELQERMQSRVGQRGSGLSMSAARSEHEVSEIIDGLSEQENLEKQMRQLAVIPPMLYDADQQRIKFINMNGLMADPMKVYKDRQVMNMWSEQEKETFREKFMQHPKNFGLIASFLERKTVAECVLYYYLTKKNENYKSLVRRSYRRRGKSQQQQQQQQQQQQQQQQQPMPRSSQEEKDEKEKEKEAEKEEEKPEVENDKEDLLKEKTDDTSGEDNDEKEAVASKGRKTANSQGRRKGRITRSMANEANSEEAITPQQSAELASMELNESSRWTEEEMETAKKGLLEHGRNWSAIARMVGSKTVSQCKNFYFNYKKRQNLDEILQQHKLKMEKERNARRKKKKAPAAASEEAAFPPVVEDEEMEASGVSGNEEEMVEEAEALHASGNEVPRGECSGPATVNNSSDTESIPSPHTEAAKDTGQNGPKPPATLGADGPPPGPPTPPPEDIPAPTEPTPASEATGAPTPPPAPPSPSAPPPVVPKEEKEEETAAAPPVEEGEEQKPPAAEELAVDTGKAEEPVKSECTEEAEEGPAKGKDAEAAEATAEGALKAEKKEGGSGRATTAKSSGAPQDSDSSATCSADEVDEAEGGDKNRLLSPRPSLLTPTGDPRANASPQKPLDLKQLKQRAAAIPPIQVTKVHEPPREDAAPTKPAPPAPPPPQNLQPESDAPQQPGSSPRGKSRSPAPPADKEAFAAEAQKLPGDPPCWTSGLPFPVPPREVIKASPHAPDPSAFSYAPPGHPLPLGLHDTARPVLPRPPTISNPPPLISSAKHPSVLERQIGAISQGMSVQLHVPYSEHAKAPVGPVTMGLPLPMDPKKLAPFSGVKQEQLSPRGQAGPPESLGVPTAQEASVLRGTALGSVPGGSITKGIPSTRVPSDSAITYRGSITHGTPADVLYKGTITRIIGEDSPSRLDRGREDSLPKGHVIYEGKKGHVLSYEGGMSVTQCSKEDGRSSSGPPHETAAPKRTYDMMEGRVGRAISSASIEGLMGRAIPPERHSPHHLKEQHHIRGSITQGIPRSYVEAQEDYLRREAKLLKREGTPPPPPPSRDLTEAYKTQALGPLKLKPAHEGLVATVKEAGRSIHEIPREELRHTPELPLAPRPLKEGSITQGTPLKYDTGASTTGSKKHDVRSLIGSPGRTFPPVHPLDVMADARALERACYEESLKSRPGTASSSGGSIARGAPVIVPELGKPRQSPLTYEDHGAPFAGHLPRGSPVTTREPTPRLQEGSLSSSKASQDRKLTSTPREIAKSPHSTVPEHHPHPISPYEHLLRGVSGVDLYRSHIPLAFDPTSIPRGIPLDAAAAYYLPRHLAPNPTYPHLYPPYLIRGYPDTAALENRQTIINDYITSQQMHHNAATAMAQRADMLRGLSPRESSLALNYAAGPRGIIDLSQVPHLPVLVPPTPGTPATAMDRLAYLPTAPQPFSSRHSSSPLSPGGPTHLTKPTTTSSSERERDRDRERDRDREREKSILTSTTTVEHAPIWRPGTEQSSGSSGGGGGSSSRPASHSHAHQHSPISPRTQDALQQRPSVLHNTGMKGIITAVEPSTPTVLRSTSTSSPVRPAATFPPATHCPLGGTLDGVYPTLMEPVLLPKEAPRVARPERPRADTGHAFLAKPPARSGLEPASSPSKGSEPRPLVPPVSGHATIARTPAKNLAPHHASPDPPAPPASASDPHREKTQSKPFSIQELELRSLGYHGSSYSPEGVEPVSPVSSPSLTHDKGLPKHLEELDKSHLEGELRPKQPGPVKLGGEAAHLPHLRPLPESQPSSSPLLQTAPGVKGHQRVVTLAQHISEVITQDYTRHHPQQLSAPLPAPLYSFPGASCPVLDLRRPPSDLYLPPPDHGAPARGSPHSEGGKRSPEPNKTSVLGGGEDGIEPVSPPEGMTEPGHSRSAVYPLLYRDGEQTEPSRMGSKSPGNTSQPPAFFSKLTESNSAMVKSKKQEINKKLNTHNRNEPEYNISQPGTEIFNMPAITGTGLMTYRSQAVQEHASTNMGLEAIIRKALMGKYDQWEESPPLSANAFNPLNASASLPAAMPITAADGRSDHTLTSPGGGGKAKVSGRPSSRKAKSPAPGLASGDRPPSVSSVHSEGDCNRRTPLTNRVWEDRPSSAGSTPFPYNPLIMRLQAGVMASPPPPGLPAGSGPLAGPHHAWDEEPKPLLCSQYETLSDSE

Cc1ccc(CN2CCC(c3noc(CN(C)c4ncc(C(=O)NO)cn4)n3)CC2)cc1
IC50 [1]: 3 nM | IC50 [2]: 260 nM | IC50 [3]: 441 nM | IC50 [4]: > 10000 nM | IC50 [5]: 9.8 nM | IC50 [6]: 12.1 nM | IC50 [7]: 7.2 nM | inhibition [8]: Active | Activity [9]: 24% | Activity [10]: 9.1% | Activity [11]: 82.86% | Activity [12]: 4.32% | Activity [13]: 5.57% | Activity [14]: 0.39% | Activity [15]: 28.3% | Activity [16]: 42.7% | Activity [17]: 30.4% | Vd [18]: 6.33 L/kg | AUC(0-t) at 24 h [19]: 433 ng·h/mL | Cmax [20]: 955 ng/mL | half-life [21]: 23.4 min | CL/F [22]: 372 mL/min/kg | AUC(0-t) at 24 h [23]: 232 ng·h/mL | Activity [24]: Active | Activity [25]: Active | Activity [26]: Non-Toxic | Activity [27]: Non-Toxic | Activity [28]: Non-Toxic
